Measurements: ChEMBL document CHEMBL1142076, “Expression of immunomodulatory genes in human monocytes induced by voriconazole in the presence of Aspergillus fumigatus” (2007)
Activity calls are given as the source filed them. The rule behind the calls is not given here.

What was measured:
THP-1 [1] = experiment: Effect on IL1R1 gene expression in THP1 cells treated with Aspergillus fumigatus hyphae after 6 hrs by cDNA array hybridization; format: functional, Homo sapiens
Procedure, shortened: (§1)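 THP-1 cells primed with 10 ng/ml PMA for 6 h, rested 22 h, then exposed 6 h at 37°C to sonicated, nonviable AF 4215 hyphal fragments (E:T 10:1) with or without 0.1 μg/ml VRC. Total RNA (4 μg) reverse-transcribed to biotin-labelled cDNA and hybridised to a 96-gene inflammatory cytokine/receptor nylon array. Chemiluminescent read-out normalised to GAPDH; fold change against untreated cells; >2.5-fold counted significant; three independent arrays.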

THP-1 [2] = experiment: Effect on TNFA gene expression in THP1 cells treated with Aspergillus fumigatus hyphae after 6 hrs by cDNA array hybridization; format: functional, Homo sapiens; procedure, shortened: as §1
THP-1 [3] = experiment: Effect on TNFA gene expression in THP1 cells treated with Aspergillus fumigatus hyphae by RT-PCR; format: functional, Homo sapiens
Procedure, shortened: (§2)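 THP-1 cells PMA-primed and exposed to hyphal fragments (E:T 10:1) with or without 0.1 μg/ml VRC. One-step RT-PCR on 0.5 μg total RNA with M-MuLV: 48°C 30 min, then 30 cycles of 94°C 15 s, 53°C 30 s, 72°C 1 min. Products run on 1.5% agarose and quantified by densitometry after normalisation to an internal control; three independent experiments.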

THP-1 [4] = experiment: Effect on CCL2 gene expression in THP1 cells treated with Aspergillus fumigatus hyphae by RT-PCR; format: functional, Homo sapiens; procedure, shortened: as §2
THP-1 [5] = experiment: Effect on CCL4 gene expression in THP1 cells treated with Aspergillus fumigatus hyphae by RT-PCR; format: functional, Homo sapiens; procedure, shortened: as §2
THP-1 [6] = experiment: Increase in IL1-beta production in THP1 cells stimulated with Aspergillus fumigatus hyphae at 0.1 ug/ml after 6 hrs; format: functional, cell-based; settings: Homo sapiens
Procedure, shortened: (§3)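 PMA-primed THP-1 cells (1 × 10^6/ml) incubated 6 h at 37°C with hyphal fragments (E:T 10:1) with or without 0.1 μg/ml VRC. Supernatant IL-1β, TNF-α, IL-12, MCP-1 and MIP-1β measured by sandwich ELISA in duplicate at 450/540 nm. Five independent experiments, means ± SEM; ANOVA with Dunnett's test against untreated cells.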

THP-1 [7] = experiment: Increase in IL12 production in THP1 cells stimulated with Aspergillus fumigatus hyphae at 0.1 ug/ml after 6 hrs; format: functional, cell-based; settings: Homo sapiens; procedure, shortened: as §3
THP-1 [8] = experiment: Increase in TNFalpha production in THP1 cells stimulated with Aspergillus fumigatus hyphae at 0.1 ug/ml after 6 hrs; format: functional, cell-based; settings: Homo sapiens; procedure, shortened: as §3
THP-1 [9] = experiment: Decrease in MCP1 production in THP1 cells stimulated with Aspergillus fumigatus hyphae at 0.1 ug/ml after 6 hrs; format: functional, cell-based; settings: Homo sapiens; procedure, shortened: as §3
THP-1 [10] = experiment: Decrease in MIP1-beta production in THP1 cells stimulated with Aspergillus fumigatus hyphae at 0.1 ug/ml after 6 hrs; format: functional, cell-based; settings: Homo sapiens; procedure, shortened: as §3
Aspergillus fumigatus [11] = experiment: Antifungal activity against Aspergillus fumigatus hyphae assessed as hyphal damage at 0.1 ug/ml after 6 hrs by XTT assay; format: functional
Procedure, shortened: (§4)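 A. fumigatus AF 4215 hyphae grown 16 h at 37°C in yeast nitrogen base with 2% glucose, then medium changed to RPMI 1640 + 10% heat-inactivated FCS. PMA-induced THP-1 cells added at E:T 10:1, VRC at 0.1 μg/ml, or both, 6 h at 37°C, 5% CO2. THP-1 lysed with water. XTT 0.25 mg/ml plus coenzyme Q0 40 μg/ml, 1 h. OD 450/690 nm; damage = (1 − X/C)×100 against hyphae-only wells; duplicates.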

Aspergillus fumigatus [12] = experiment: Antifungal activity against Aspergillus fumigatus hyphae incubated with THP1 cells assessed as hyphal damage at 0.1 ug/ml after 6 hrs by XTT assay; format: functional, THP-1; procedure, shortened: as §4
THP-1 [13] = experiment: Effect on CCL2 gene expression in THP1 cells treated with Aspergillus fumigatus hyphae after 6 hrs by cDNA array hybridization relative to control; format: functional, Homo sapiens; procedure, shortened: as §1
THP-1 [14] = experiment: Effect on CCL3 gene expression in THP1 cells treated with Aspergillus fumigatus hyphae after 6 hrs by cDNA array hybridization relative to control; format: functional, Homo sapiens; procedure, shortened: as §1
THP-1 [15] = experiment: Effect on CCL4 gene expression in THP1 cells treated with Aspergillus fumigatus hyphae after 6 hrs by cDNA array hybridization relative to control; format: functional, Homo sapiens; procedure, shortened: as §1
THP-1 [16] = experiment: Effect on CCL5 gene expression in THP1 cells treated with Aspergillus fumigatus hyphae after 6 hrs by cDNA array hybridization relative to control; format: functional, Homo sapiens; procedure, shortened: as §1
THP-1 [17] = experiment: Effect on CCL7 gene expression in THP1 cells treated with Aspergillus fumigatus hyphae after 6 hrs by cDNA array hybridization relative to control; format: functional, Homo sapiens; procedure, shortened: as §1
THP-1 [18] = experiment: Effect on CCL11 gene expression in THP1 cells treated with Aspergillus fumigatus hyphae after 6 hrs by cDNA array hybridization relative to control; format: functional, Homo sapiens; procedure, shortened: as §1
THP-1 [19] = experiment: Effect on CCL15 gene expression in THP1 cells treated with Aspergillus fumigatus hyphae after 6 hrs by cDNA array hybridization relative to control; format: functional, Homo sapiens; procedure, shortened: as §1
THP-1 [20] = experiment: Effect on CCL20 gene expression in THP1 cells treated with Aspergillus fumigatus hyphae after 6 hrs by cDNA array hybridization relative to control; format: functional, Homo sapiens; procedure, shortened: as §1
THP-1 [21] = experiment: Effect on CCL21 gene expression in THP1 cells treated with Aspergillus fumigatus hyphae after 6 hrs by cDNA array hybridization relative to control; format: functional, Homo sapiens; procedure, shortened: as §1
THP-1 [22] = experiment: Effect on CXCL6 gene expression in THP1 cells treated with Aspergillus fumigatus hyphae after 6 hrs by cDNA array hybridization relative to control; format: functional, Homo sapiens; procedure, shortened: as §1
THP-1 [23] = experiment: Effect on CXCL13 gene expression in THP1 cells treated with Aspergillus fumigatus hyphae after 6 hrs by cDNA array hybridization relative to control; format: functional, Homo sapiens; procedure, shortened: as §1
THP-1 [24] = experiment: Effect on IL11 gene expression in THP1 cells treated with Aspergillus fumigatus hyphae after 6 hrs by cDNA array hybridization; format: functional, Homo sapiens; procedure, shortened: as §1
THP-1 [25] = experiment: Effect on TGFB1 gene expression in THP1 cells treated with Aspergillus fumigatus hyphae after 6 hrs by cDNA array hybridization; format: functional, Homo sapiens; procedure, shortened: as §1
THP-1 [26] = experiment: Effect on IL12A gene expression in THP1 cells treated with Aspergillus fumigatus hyphae after 6 hrs by cDNA array hybridization; format: functional, Homo sapiens; procedure, shortened: as §1
THP-1 [27] = experiment: Effect on IL12B gene expression in THP1 cells treated with Aspergillus fumigatus hyphae after 6 hrs by cDNA array hybridization; format: functional, Homo sapiens; procedure, shortened: as §1
THP-1 [28] = experiment: Effect on IL16 gene expression in THP1 cells treated with Aspergillus fumigatus hyphae after 6 hrs by cDNA array hybridization; format: functional, Homo sapiens; procedure, shortened: as §1
THP-1 [29] = experiment: Effect on IFN-gamma gene expression in THP1 cells treated with Aspergillus fumigatus hyphae after 6 hrs by cDNA array hybridization; format: functional, Homo sapiens; procedure, shortened: as §1
CCL16 (Homo sapiens) = experiment: Effect on CCL16 gene expression in THP1 cells treated with Aspergillus fumigatus hyphae after 6 hrs by cDNA array hybridization relative to control

C[C@@H](c1ncncc1F)[C@](O)(Cn1cncn1)c1ccc(F)cc1F [VORICONAZOLE]
Fold change (THP-1 [1]): 6.3 | Fold change (THP-1 [2]): 3.1 | Fold change (THP-1 [3]): 2.6 | Fold change (THP-1 [4]): -3 | Fold change (THP-1 [5]): 4 | Activity (THP-1 [6]): Active | Activity (THP-1 [7]): Active | Activity (THP-1 [8]): Active | Activity (THP-1 [9]): Active | Activity (THP-1 [10]): Active | Activity (Aspergillus fumigatus [11]): 26.77% | Activity (Aspergillus fumigatus [12]): 42.11% | Fold change (THP-1 [13]): -2.4 | Fold change (THP-1 [14]): 19.3 | Fold change (THP-1 [15]): 5.2 | Fold change (THP-1 [16]): 17.7 | Fold change (THP-1 [17]): 11.3 | Fold change (THP-1 [18]): 2.5 | Fold change (THP-1 [19]): 10.1 | Fold change (THP-1 [20]): -2.5 | Fold change (THP-1 [21]): -2.6 | Fold change (THP-1 [22]): 3.5 | Fold change (THP-1 [23]): 7 | Fold change (THP-1 [24]): 6.4 | Fold change (THP-1 [25]): 5.9 | Fold change (THP-1 [26]): -3.3 | Fold change (THP-1 [27]): -6 | Fold change (THP-1 [28]): -7.7 | Fold change (THP-1 [29]): 3.3 | Fold change (CCL16 (Homo sapiens)): 0.04
